Results published in ChEMBL document CHEMBL1152552, “Death receptor 5 promoter-enhancing compounds isolated from Catimbium speciosum and their enhancement effect on TRAIL-induced apoptosis” (Bioorg Med Chem, 2009).
Active and inactive are the calls of the source. The calls are words filed in the database; no cut-off is given here.

Key:
[1] = molecular target: Tumor necrosis factor receptor superfamily member 10B (Homo sapiens) (UniProt O14763); test: Induction of DR5 receptor promotor activity in human DLD1 cells co-transfected with Sac1 at 43.9 uM after 24 hrs by luciferase assay; type: cell-based; settings: DLD-1
Chain of Tumor necrosis factor receptor superfamily member 10B (Homo sapiens) (O14763 whole entry): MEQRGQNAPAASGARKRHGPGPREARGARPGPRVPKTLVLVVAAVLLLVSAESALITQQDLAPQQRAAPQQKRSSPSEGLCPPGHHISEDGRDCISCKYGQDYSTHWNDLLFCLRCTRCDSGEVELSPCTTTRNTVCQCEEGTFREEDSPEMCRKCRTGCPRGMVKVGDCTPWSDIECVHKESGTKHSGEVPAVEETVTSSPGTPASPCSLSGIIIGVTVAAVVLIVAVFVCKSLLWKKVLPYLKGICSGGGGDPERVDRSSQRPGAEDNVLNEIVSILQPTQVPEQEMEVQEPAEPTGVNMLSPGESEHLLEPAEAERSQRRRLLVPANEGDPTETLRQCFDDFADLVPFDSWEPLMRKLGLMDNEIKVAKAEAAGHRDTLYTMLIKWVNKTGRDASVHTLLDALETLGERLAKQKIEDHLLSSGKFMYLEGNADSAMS

[2] = molecular target: Tumor necrosis factor receptor superfamily member 10B (Homo sapiens) (UniProt O14763); test: Induction of DR5 receptor promotor activity in human DLD1 cells co-transfected with Sac1 at 39 uM after 24 hrs by luciferase assay; type: cell-based; settings: DLD-1
DLD-1 [3] = test: Induction of apoptosis in TRAIL-resistant human DLD1 cells assessed as accumulation in sub-G1 phase at 18.5 uM after 24 hrs using annexin-V-FITC/propidium iodide staining by flow cytometry in presence of TRAIL/caspase 9 inhibitor; type: functional, cell-based
Outline: (§1)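 DLD1/TR cells incubated 24 h with 18.5 uM test agent and 100 ng/mL TRAIL, plus either caspase-8 inhibitor z-IETD-fmk at 25 uM or caspase-9 inhibitor z-LEHD-fmk at 20 uM. Ethanol-fixed, PI/RNase stained, sub-G1 fraction read by flow cytometry (at least 20,000 events). Run in triplicate.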

DLD-1 [4] = test: Cytotoxicity against human DLD1 cells co-transfected with Sac1 after 24 hrs; type: functional, cell-based; settings: DLD-1, 24 h
AGS [5] = test: Induction of apoptosis in TRAIL-resistant human AGS cells assessed as early apoptotic cells at 18.5 uM after 24 hrs using annexin-V-FITC/propidium iodide staining by flow cytometry in presence of TRAIL; type: functional
DLD-1 [6] = test: Induction of apoptosis in TRAIL-resistant human DLD1 cells assessed as accumulation in sub-G1 phase after 24 hrs using annexin-V-FITC/propidium iodide staining by flow cytometry; type: functional
DLD-1 [7] = test: Induction of DR5 gene expression in human DLD1 cells co-transfected with Sac1 cells at 18.5 uM after 24 hrs by RT-PCR analysis
DLD-1 [8] = test: Increase in CHOP mRNA expression in human DLD1 cells co-transfected with Sac1 cells; type: functional, cell-based
AGS [9] = test: Induction of apoptosis in TRAIL-resistant human AGS cells assessed as late apoptotic cells at 18.5 uM after 24 hrs using annexin-V-FITC/propidium iodide staining by flow cytometry in presence of TRAIL; type: functional
[10] = molecular target: Tumor necrosis factor receptor superfamily member 10B (Homo sapiens) (UniProt O14763); test: Induction of DR5 receptor promotor activity in human DLD1 cells co-transfected with Sac1 cells at 18.5 uM after 24 hrs by luciferase assay; type: cell-based
DLD-1 [11] = test: Decrease in Bcl-xL protein expression in human DLD1 cells co-transfected with Sac1 cells after 24 hrs by Western blot analysis; type: functional, cell-based
Outline: (§2)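 Lysates of DLD1/TR cells treated 24 h (procaspase-8 after combined TRAIL exposure). Equal protein resolved by SDS-PAGE: 15% for Bcl-xL, 12.5% for DR5, 10% for caspase-8. Transferred to PVDF and probed 1 h at room temperature with primary antibody, then HRP secondary 1 h. Chemiluminescent detection with β-actin as loading control.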

DLD-1 [12] = test: Induction of apoptosis in TRAIL-resistant human DLD1 cells assessed as accumulation in sub-G1 phase at 9.3 uM after 24 hrs using annexin-V-FITC/propidium iodide staining by flow cytometry in presence of TRAIL; type: functional
AGS [13] = test: Induction of apoptosis in TRAIL-resistant human AGS cells assessed as early apoptotic cells at 9.3 uM after 24 hrs using annexin-V-FITC/propidium iodide staining by flow cytometry in presence of TRAIL; type: functional
DLD-1 [14] = test: Decrease in Bcl-xL mRNA expression in human DLD1 cells co-transfected with Sac1 cells at 9.3 uM after 24 hrs by RT-PCR analysis; type: functional, cell-based
DLD-1 [15] = test: Induction of apoptosis in TRAIL-resistant human DLD1 cells assessed as accumulation in sub-G1 phase at 18.5 uM after 24 hrs using annexin-V-FITC/propidium iodide staining by flow cytometry in presence of TRAIL/human recombinant DR5/Fc chimera protein; type: functional, cell-based
Outline: (§3)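 DLD1/TR cells incubated 24 h with 18.5 uM test agent and 100 ng/mL TRAIL, plus 2.5 ug/mL human recombinant DR5/Fc or DR4/Fc chimera. Ethanol-fixed, PI/RNase stained, sub-G1 fraction read by flow cytometry (at least 20,000 events). Run in triplicate.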

DLD-1 [16] = test: Induction of apoptosis in TRAIL-resistant human DLD1 cells assessed as early apoptotic cells at 9.3 uM after 24 hrs using annexin-V-FITC/propidium iodide staining by flow cytometry in presence of TRAIL; type: functional
DLD-1 [17] = test: Decrease in procaspase 8 in TRAIL-resistant human DLD1 cells co-transfected with Sac1 cells at 18.5 uM by Western blot analysis in presence of TRAIL; type: functional, cell-based; outline: as §2
DLD-1 [18] = test: Induction of apoptosis in TRAIL-resistant human DLD1 cells assessed as accumulation in sub-G1 phase at 18.5 uM after 24 hrs using annexin-V-FITC/propidium iodide staining by flow cytometry in presence of TRAIL/z-IETD-fmk caspase 8 inhibitor; type: functional, cell-based; outline: as §1
DLD-1 [19] = test: Induction of apoptosis in TRAIL-resistant human DLD1 cells assessed as early apoptotic cells at 18.5 uM after 24 hrs using annexin-V-FITC/propidium iodide staining by flow cytometry in presence of TRAIL; type: functional
DLD-1 [20] = test: Decrease in Bcl-xL mRNA expression in human DLD1 cells co-transfected with Sac1 cells at 18.5 uM after 24 hrs by RT-PCR analysis; type: functional, cell-based
DLD-1 [21] = test: Induction of apoptosis in TRAIL-resistant human DLD1 cells assessed as late apoptotic cells at 9.3 uM after 24 hrs using annexin-V-FITC/propidium iodide staining by flow cytometry in presence of TRAIL; type: functional
DLD-1 [22] = test: Induction of DR4 gene expression in human DLD1 cells co-transfected with Sac1 cells after 24 hrs by RT-PCR analysis; type: functional, cell-based
DLD-1 [23] = test: Induction of apoptosis in TRAIL-resistant human DLD1 cells assessed as accumulation in sub-G1 phase at 18.5 uM after 24 hrs using annexin-V-FITC/propidium iodide staining by flow cytometry in presence of TRAIL; type: functional
AGS [24] = test: Induction of apoptosis in TRAIL-resistant human AGS cells assessed as late apoptotic cells at 9.3 uM after 24 hrs using annexin-V-FITC/propidium iodide staining by flow cytometry in presence of TRAIL; type: functional
DLD-1 [25] = test: Induction of apoptosis in TRAIL-resistant human DLD1 cells assessed as accumulation in sub-G1 phase at 18.5 uM after 24 hrs using annexin-V-FITC/propidium iodide staining by flow cytometry in presence of TRAIL/human recombinant DR4/Fc chimera protein; type: functional, cell-based; outline: as §3
DLD-1 [26] = test: Induction of apoptosis in TRAIL-resistant human DLD1 cells assessed as late apoptotic cells at 18.5 uM after 24 hrs using annexin-V-FITC/propidium iodide staining by flow cytometry in presence of TRAIL; type: functional
DLD-1 [27] = test: Induction of DR5 protein expression in human DLD1 cells co-transfected with Sac1 cells after 24 hrs by Western blot analysis; type: functional, cell-based; outline: as §2
DLD-1 [28] = test: Activation of caspase 3 in TRAIL-resistant human DLD1 cells co-transfected with Sac1 cells by luminescent assay in presence of TRAIL; type: functional, cell-based
Outline: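 Cells exposed 24 h to 4.6, 9.3 or 18.5 uM test agent and/or 100 ng/mL TRAIL, harvested and lysed. Lysate incubated with luminogenic z-DEVD-aminoluciferin substrate (Caspase-Glo 3/7) for 1 h at room temperature; luminescence read on a luminometer.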

DLD-1 [29] = test: Induction of DR5 gene expression in human DLD1 cells co-transfected with Sac1 cells at 9.3 uM after 24 hrs by RT-PCR analysis; type: functional

COc1cc(/C=C/c2ccccc2)oc(=O)c1
fold change (FC) [1]: 2.5

O=C1C[C@@H](c2ccccc2)Oc2cc(O)cc(O)c21
fold change (FC) [2]: 2.5

COc1cc(O)cc(O)c1C(=O)/C=C/c1ccccc1 [CARDAMOMIN]
Activity (DLD-1 [3]): inactive | IC50 (DLD-1 [4]): 41.8 µM | Activity (AGS [5]): 30.2% | Activity (DLD-1 [6]): 15.5% | fold change (FC) (DLD-1 [7]): 4.1 | Activity (DLD-1 [8]): Dose-dependent effect | Activity (AGS [9]): 5% | fold change (FC) [10]: 4.1 | Activity (DLD-1 [11]): Dose-dependent effect | Activity (DLD-1 [12]): 41.9% | Activity (AGS [13]): 15% | Activity (DLD-1 [14]): Active | Activity (DLD-1 [15]): Active | Activity (DLD-1 [16]): 14.1% | Activity (DLD-1 [17]): Active | Activity (DLD-1 [18]): inactive | Activity (DLD-1 [19]): 26.7% | Activity (DLD-1 [20]): Active | Activity (DLD-1 [21]): 14.3% | Activity (DLD-1 [22]): Dose-dependent effect | Activity (DLD-1 [23]): 55.8% | Activity (AGS [24]): 3% | Activity (DLD-1 [25]): inactive | Activity (DLD-1 [26]): 20.5% | Activity (DLD-1 [27]): Dose-dependent effect | Activity (DLD-1 [28]): Dose-dependent effect | fold change (FC) (DLD-1 [29]): 2
